ChEMBL document CHEMBL5252540, “3-Aroyl-1,4-diarylpyrroles Inhibit Chronic Myeloid Leukemia Cell Growth through an Interaction with Tubulin” (ACS Med Chem Lett, 2017)
The source made the active and inactive calls. The rule behind the calls is not given here.

Assays:
MCF7 = assay: Cytotoxicity against human MCF7 cells assessed as cell growth inhibition incubated for 3 days by trypan blue exclusion assay; assay type: functional, cell-based; settings: MCF7, 72 h
Summary of the method: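 MCF-7 human breast carcinoma cells; growth inhibition; triplicate experiments.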

Tubulin = assay: Inhibition of tubulin (unknown origin) polymerization preincubated for 15 mins followed by GTP addition by turbidity based spectrophotometer analysis; assay type: protein-complex assay, Homo sapiens
Tubulin (Homo sapiens) = Tubulin (Homo sapiens) (UniProt P68371+Q9H4B7+P0DPH7+P68366+Q13509+Q71U36+P04350+Q3ZCM7+P07437+P68363+Q9BQE3+Q6PEY2+Q13885+Q9BVA1+Q9BUF5); assay: Inhibition of [3H]colchicine binding to tubulin (unknown origin) at 5 uM incubated for 10 mins relative to control; assay type: protein-complex assay
HCT-116 = assay: Cytotoxicity against human HCT-116 cells assessed as cell growth inhibition incubated for 48 hrs by MTT assay; assay type: functional, cell-based; settings: HCT-116, 48 h
KBM5 [1] = assay: Potentiation of imatinib mesylate induced apoptosis in human KBM5 cells expressing wild type BCR/ABL assessed as increase in pro-apoptogenic effect at 100 nM incubated for 24 hrs by annexin V-FITC/propidium iodide staining based flow cytometry analysis; assay type: functional, cell-based
Summary of the method: (§1)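 Annexin V-FITC staining to detect early cell death after 24 h; IM given with or without 100 nM test agent; read by flow cytometry; triplicate experiments.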

KU812 cell line [2] = assay: Induction of cell cycle arrest in human KU812 cells assessed as accumulation of cells at G2/M phase incubated for 24 hrs by RNase/PI staining based flow cytometry analysis relative to control; assay type: functional
Summary of the method: (§2)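 KU812 cells treated with 100 nM versus DMSO vehicle for 2-8 h or 24 h; cell cycle distribution (G2/M, sub-G1) by flow cytometry.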

LAMA-84 [3] = assay: Downregulation of phospho cofilin protein expression in human LAMA-84 cells at 100 nM incubated for 24 hrs by Western blot analysis; assay type: functional, cell-based
KU812 cell line [4] = assay: Induction of cell cycle arrest in human KU812 cells assessed as accumulation of cells at sub-G1 phase incubated for 2 to 8 hrs by RNase/PI staining based flow cytometry analysis relative to control; assay type: functional; settings: time 2-8 hrs; summary of the method: as §2
KU812 cell line [5] = assay: Induction of cell cycle arrest in human KU812 cells assessed as accumulation of cells at G2/M phase incubated for 2 to 8 hrs by RNase/PI staining based flow cytometry analysis (reference value: 35.7+/-[…]); assay type: functional; settings: time 2-8 hrs
LAMA-84 [6] = assay: Effect on total cofilin protein level in human LAMA-84 cells at 100 nM incubated for 24 hrs by Western blot analysis; assay type: functional, cell-based
KBM5 [7] = assay: Induction of apoptosis in imatinib mesylate sensitive human KBM5 cells expressing wild type BCR/ABL assessed as annexin V positive cells incubated for 48 hrs by annexin V-FITC/propidium iodide staining based flow cytometry analysis (reference value: 2.2+/-1.8%); assay type: functional
KYSE-150 cell line = assay: Cytotoxicity against human KYSE-150 cells assessed as cell growth inhibition incubated for 48 to 96 hrs by celltiter-flor reagent based fluorescence assay; assay type: functional
KU812 cell line [8] = assay: Induction of morphological changes in human KU812 cells assessed as elongated shape at 100 nM incubated for 16 hrs by immunostaining based phase contrast microscopic analysis; assay type: functional, cell-based
Summary of the method: (§3)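 KU812 cells treated with 100 nM versus DMSO vehicle; shape examined by phase contrast microscopy with tubulin immunostaining, scoring elongation, multiple centrosomes and failed cytokinesis.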

[9] = Cytotoxicity against human PBMC cells assessed as reduction in cell viability up to 1 uM incubated for 48 hrs by MTT assay; assay type: toxicity, cell-based
Summary of the method: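 Peripheral blood mononuclear cells isolated from healthy donors, exposed to compound up to 1 μM for 48 h; viability read by MTT assay; triplicate experiments.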

KU812 cell line [10] = assay: Induction of apoptosis in human KU812 cells assessed as appearance of blue-to-cyan fluorescence in nucleus by Hoechst-3258 staining based analysis; assay type: functional, cell-based
Summary of the method: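 KU812 cells treated with compound versus DMSO control; nuclear morphology by Hoechst-3258 staining, blue-to-cyan fluorescence scored as apoptotic.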

KU812 cell line [11] = assay: Induction of apoptosis in human KU812 cells assessed as upregulation of caspase-3 activation by flow cytometry; settings: time 0-24 hrs, TDE = time-dependent effect
HepG2 = assay: Cytotoxicity against human HepG2 cells assessed as cell growth inhibition incubated for 48 hrs by MTT assay; assay type: functional, cell-based; settings: HepG2, 48 h
KU812 cell line [12] = assay: Antiproliferative activity against human KU812 cells expressing BCR/ABL assessed as cell growth inhibition; assay type: functional, cell-based
Summary of the method: (§4)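 KU812 or LAMA84 CML blast-crisis cells (BCR/ABL-expressing) exposed to increasing doses for 48 h; proliferation read by MTT assay; triplicate experiments.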

KU812 cell line [13] = assay: Induction of apoptosis in human KU812 cells assessed as increase in PARP cleavage measured after 24 hrs by Western blot analysis; assay type: functional, cell-based
Summary of the method: (§5)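 KU812 cells treated for 6 h and 24 h; immunoblotting for p21Cip/WAF1 and PARP cleavage.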

KBM5 [14] = assay: Cytotoxicity against imatinib mesylate resistant human KBM5 cells expressing BCR/ABL T315I mutant assessed as cell growth inhibition; assay type: functional, cell-based
Summary of the method: (§6)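 Hematopoietic KBM5 cells ectopically expressing IM-sensitive wild-type or IM-resistant T315I BCR/ABL, dosed over a concentration range; growth measured by MTT assay; average IC50 from triplicate experiments.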

KU812 cell line [15] = assay: Induction of apoptosis in human KU812 cells assessed as accumulation of cells at sub-G1 phase incubated for 24 hrs by RNase/PI staining based flow cytometry analysis (reference value: 0.4+/-0.8%); assay type: functional
KBM5 [16] = assay: Induction of apoptosis in imatinib mesylate resistant human KBM5 cells expressing BCR/ABL-T315I mutant assessed as annexin V positive cells incubated for 48 hrs by annexin V-FITC/propidium iodide staining based flow cytometry analysis (reference value: 2.2+/-1.8%); assay type: functional
LAMA-84 [17] = assay: Effect on total beta-catenin protein level in human LAMA-84 cells at 100 nM incubated for 24 hrs by Western blot analysis; assay type: functional, cell-based
KU812 cell line [18] = assay: Induction of apoptosis in human KU812 cells assessed as upregulation of p21 Cip/WAF1 protein expression measured after 24 hrs by Western blot analysis; assay type: functional, cell-based; summary of the method: as §5
KBM5 [19] = assay: Cytotoxicity against imatinib mesylate sensitive human KBM5 cells expressing wild type BCR/ABL assessed as cell growth inhibition; assay type: functional, cell-based; summary of the method: as §6
LAMA-84 [20] = assay: Downregulation of E-cadherin protein level in human LAMA-84 cells at 100 nM incubated for 24 hrs by Western blot analysis; assay type: functional, cell-based
Summary of the method: (§7)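 LAMA84 cells cultured 24 h at 100 nM, alongside IM 100 nM and DMSO controls; lysates analysed by Western immunoblotting for BCR/ABL auto-activation and total E-cadherin.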

LAMA-84 [21] = assay: Potentiation of imatinib mesylate induced antiproliferative activity against human LAMA-84 cells assessed as imatinib mesylate IC50 incubated for 48 hrs by MTT assay; assay type: functional, cell-based; settings: LAMA-84, 48 h
LAMA-84 [22] = assay: Downregulation of unphosphorylated beta-catenin protein expression in human LAMA-84 cells at 100 nM incubated for 24 hrs by Western blot analysis; assay type: functional, cell-based
KU812 cell line [23] = assay: Induction of morphological changes in human KU812 cells expressing BCR/ABL assessed as multiple centrosome cells with failed cytokinesis at 100 nM incubated for 16 hrs by immunostaining based phase contrast microscopic analysis; assay type: functional, cell-based; summary of the method: as §3
LAMA-84 [24] = assay: Antiproliferative activity against human LAMA-84 cells expressing BCR/ABL assessed as cell growth inhibition at 12 nM incubated for 48 hrs by MTT assay relative to control; assay type: functional; summary of the method: as §4
KU812 cell line [25] = assay: Induction of apoptosis in human KU812 cells assessed as upregulation of p21 Cip/WAF1 protein expression incubated for 6 hrs by Western blot analysis; assay type: functional, cell-based; summary of the method: as §5
KU812 cell line [26] = assay: Antiproliferative activity against human KU812 cells expressing BCR/ABL assessed as cell growth inhibition at 12 nM incubated for 48 hrs by MTT assay relative to control; assay type: functional; summary of the method: as §4
KBM5 [27] = assay: Potentiation of imatinib mesylate induced apoptosis in human KBM5 cells expressing BCR/ABL T315I mutant assessed as increase in pro-apoptogenic effect at 100 nM incubated for 24 hrs by annexin V-FITC/propidium iodide staining based flow cytometry analysis; assay type: functional, cell-based; summary of the method: as §1
LAMA-84 [28] = assay: Antiproliferative activity against human LAMA-84 cells expressing BCR/ABL assessed as cell growth inhibition; assay type: functional, cell-based; summary of the method: as §4
[29] = biological target: Bcr/Abl fusion protein (Homo sapiens) (UniProt P00519+P11274); assay: Inhibition of BCR-ABL phospho-activation in human LAMA-84 cells at 100 nM incubated for 24 hrs by Western blot analysis; assay type: cell-based; summary of the method: as §7
Sequence of Bcr/Abl fusion protein (Homo sapiens) (P00519 whole entry, looked up, the tested form may be a part): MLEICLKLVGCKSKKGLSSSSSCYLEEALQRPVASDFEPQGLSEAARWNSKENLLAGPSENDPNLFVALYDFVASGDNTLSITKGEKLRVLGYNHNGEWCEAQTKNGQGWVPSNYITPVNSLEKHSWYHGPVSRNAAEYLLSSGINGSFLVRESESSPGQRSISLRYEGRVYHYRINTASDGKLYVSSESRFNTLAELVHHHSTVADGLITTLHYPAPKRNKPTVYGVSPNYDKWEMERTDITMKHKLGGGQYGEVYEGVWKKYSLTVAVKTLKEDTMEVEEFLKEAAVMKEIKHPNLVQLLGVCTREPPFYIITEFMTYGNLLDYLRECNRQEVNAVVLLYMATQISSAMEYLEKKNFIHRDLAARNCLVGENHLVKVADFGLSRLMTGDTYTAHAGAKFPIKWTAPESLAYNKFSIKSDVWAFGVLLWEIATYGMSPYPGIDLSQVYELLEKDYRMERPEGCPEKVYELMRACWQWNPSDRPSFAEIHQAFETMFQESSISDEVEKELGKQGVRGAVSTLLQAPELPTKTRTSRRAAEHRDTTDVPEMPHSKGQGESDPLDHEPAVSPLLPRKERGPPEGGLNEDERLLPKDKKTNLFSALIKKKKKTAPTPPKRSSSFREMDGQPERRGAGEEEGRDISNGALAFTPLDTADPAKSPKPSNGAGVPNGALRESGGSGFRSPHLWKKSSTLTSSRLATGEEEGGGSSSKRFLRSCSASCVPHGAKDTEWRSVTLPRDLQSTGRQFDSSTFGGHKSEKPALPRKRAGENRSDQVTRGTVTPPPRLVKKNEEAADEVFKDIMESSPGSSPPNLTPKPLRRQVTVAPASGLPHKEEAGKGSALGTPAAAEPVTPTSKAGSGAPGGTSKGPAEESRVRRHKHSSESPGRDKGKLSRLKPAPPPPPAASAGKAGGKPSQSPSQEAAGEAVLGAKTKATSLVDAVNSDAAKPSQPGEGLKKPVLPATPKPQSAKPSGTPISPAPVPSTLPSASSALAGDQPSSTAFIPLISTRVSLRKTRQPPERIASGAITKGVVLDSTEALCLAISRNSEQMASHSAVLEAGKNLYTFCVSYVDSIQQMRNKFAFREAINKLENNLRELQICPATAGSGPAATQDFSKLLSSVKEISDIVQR
Sequence of Bcr/Abl fusion protein (Homo sapiens) (P11274 whole entry, looked up, the tested form may be a part): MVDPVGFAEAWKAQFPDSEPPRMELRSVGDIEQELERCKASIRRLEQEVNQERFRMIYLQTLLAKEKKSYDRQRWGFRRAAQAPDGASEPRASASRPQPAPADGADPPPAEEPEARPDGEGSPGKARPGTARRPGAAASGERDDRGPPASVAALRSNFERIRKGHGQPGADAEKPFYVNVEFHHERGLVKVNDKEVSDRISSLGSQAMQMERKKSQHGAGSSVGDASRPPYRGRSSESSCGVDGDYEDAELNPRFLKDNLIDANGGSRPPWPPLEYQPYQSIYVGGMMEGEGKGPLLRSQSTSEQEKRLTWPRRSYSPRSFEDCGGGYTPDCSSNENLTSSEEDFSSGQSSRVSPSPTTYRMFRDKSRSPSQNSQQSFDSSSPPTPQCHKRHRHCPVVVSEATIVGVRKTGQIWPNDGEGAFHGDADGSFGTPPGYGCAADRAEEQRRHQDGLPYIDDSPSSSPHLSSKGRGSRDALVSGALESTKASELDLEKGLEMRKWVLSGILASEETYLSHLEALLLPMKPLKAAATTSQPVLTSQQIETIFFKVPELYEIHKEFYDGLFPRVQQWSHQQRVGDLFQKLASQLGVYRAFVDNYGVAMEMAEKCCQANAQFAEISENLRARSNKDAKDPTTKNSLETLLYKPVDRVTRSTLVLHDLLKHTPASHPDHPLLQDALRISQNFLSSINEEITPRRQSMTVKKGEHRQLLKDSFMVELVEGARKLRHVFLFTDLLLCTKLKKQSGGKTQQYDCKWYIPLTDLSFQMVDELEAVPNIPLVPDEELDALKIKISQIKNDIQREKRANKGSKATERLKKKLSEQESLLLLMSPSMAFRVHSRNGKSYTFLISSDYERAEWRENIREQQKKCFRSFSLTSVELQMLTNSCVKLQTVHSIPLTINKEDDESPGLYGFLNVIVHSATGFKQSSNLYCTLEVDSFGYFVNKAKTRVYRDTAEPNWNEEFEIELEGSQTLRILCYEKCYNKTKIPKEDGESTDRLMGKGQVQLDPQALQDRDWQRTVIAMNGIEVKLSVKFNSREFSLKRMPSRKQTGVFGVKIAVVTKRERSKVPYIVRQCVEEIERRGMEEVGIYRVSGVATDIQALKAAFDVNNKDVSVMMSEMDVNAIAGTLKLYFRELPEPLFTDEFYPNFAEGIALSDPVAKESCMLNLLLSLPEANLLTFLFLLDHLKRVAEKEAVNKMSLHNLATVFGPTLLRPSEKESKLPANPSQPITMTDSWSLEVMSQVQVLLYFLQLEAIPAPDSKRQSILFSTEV

OVCAR-8 = assay: Cytotoxicity against human OVCAR-8 cells assessed as cell growth inhibition incubated for 3 days by trypan blue exclusion assay; assay type: functional, cell-based; settings: OVCAR-8, 72 h
NCI/ADR-RES = assay: Cytotoxicity against human NCI/ADR-RES cells overexpressing p-glycoprotein assessed as cell growth inhibition incubated for 3 days by trypan blue exclusion assay; assay type: functional, cell-based; settings: 72 h

COc1cc(C(=O)c2cn(-c3ccc(C)cc3)cc2-c2ccccc2)cc(OC)c1OC
IC50 (MCF7): 30 nM
IC50 (Tubulin): 880 nM
inhibition (Tubulin (Homo sapiens)): 79%

COc1cc(C(=O)c2cn(-c3cccc(C)c3)cc2-c2ccccc2)cc(OC)c1OC
IC50 (MCF7): 120 nM
IC50 (Tubulin): 1700 nM
inhibition (Tubulin (Homo sapiens)): 82%

COc1cc(C(=O)c2cn(-c3ccccc3)cc2-c2ccc(C)cc2)cc(OC)c1OC
IC50 (MCF7): 280 nM
IC50 (Tubulin): 2200 nM
inhibition (Tubulin (Homo sapiens)): 24%

COc1cc(C(=O)c2cn(-c3ccccc3)cc2-c2ccc(N)cc2)cc(OC)c1OC
IC50 (HCT-116): 20 nM
Activity (KBM5 [1]): Active
Activity (KU812 cell line [2]): 11.4%
Activity (LAMA-84 [3]): Active
Activity (KU812 cell line [4]): <10%
Activity (KU812 cell line [5]): 60.3%
Activity (LAMA-84 [6]): inactive
Activity (KBM5 [7]): 62.6%
IC50 (KYSE-150 cell line): 20 nM
Activity (KU812 cell line [8]): Active
Activity [9]: Non-Toxic
Activity (KU812 cell line [10]): Active
inhibition (Tubulin (Homo sapiens)): 81%
Activity (KU812 cell line [11]): Tde
IC50 (HepG2): 46 nM
IC50 (KU812 cell line [12]): 12 nM
Activity (KU812 cell line [13]): Active
IC50 (KBM5 [14]): 18 nM
Activity (KU812 cell line [15]): 75.6%
Activity (KBM5 [16]): 58.2%
Activity (LAMA-84 [17]): inactive
Activity (KU812 cell line [18]): inactive
IC50 (KBM5 [19]): 15 nM
Activity (LAMA-84 [20]): Active
IC50 (LAMA-84 [21]): < 10 nM
Activity (LAMA-84 [22]): Active
Activity (KU812 cell line [23]): Active
inhibition at 0.012 µM (LAMA-84 [24]): 50%
Activity (KU812 cell line [25]): Active
inhibition at 0.012 µM (KU812 cell line [26]): 50%
Activity (KBM5 [27]): Active
IC50 (LAMA-84 [28]): 14 nM
inhibition [29]: inactive

COc1cc(C(=O)c2cn(-c3cccc(N)c3)cc2-c2ccccc2)cc(OC)c1OC
IC50 (MCF7): 74 nM
IC50 (Tubulin): 1100 nM
inhibition (Tubulin (Homo sapiens)): 82%

COc1cc(C(=O)c2cn(-c3ccccc3)cc2-c2cccc(F)c2)cc(OC)c1OC
IC50 (MCF7): 57 nM
IC50 (Tubulin): 630 nM
inhibition (Tubulin (Homo sapiens)): 53%

COc1cc(C(=O)c2cn(-c3ccccc3F)cc2-c2ccccc2)cc(OC)c1OC
IC50 (MCF7): 85 nM
IC50 (Tubulin): 2000 nM
inhibition (Tubulin (Homo sapiens)): 29%

COc1cc(C(=O)c2cn(-c3ccccc3)cc2-c2cccc(N)c2)cc(OC)c1OC
IC50 (MCF7): 28 nM
IC50 (Tubulin): 390 nM
IC50 (OVCAR-8): 190 nM
inhibition (Tubulin (Homo sapiens)): 57%
IC50 (NCI/ADR-RES): 110 nM
